# Measurements reported in ChEMBL document CHEMBL1146216, “Synthesis and biological activity of a gemcitabine phosphoramidate prodrug” (J Med Chem, 2007).
# pIC50: −log10 of the molar value.
# Experiments:
# [1] = tested on: UACC-257; test: Growth inhibition of UACC257 cells; type: functional; conditions: Homo sapiens
# [2] = tested on: HCT-116; test: Growth inhibition in HCT116 cells; type: functional; conditions: Homo sapiens
# [3] = tested on: A2780; test: Growth inhibition of A2780 cells by SRB assay in presence of dipyridamole; type: functional, cell-based; conditions: Homo sapiens
# Summary of the method: (§1)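 SRB growth assay run with the nucleoside transport inhibitor dipyridamole at 1 µM final. Cells were seeded at 5000/well and exposed to a range of drug concentrations for 72 h at 37 °C, 5% CO2. Media: DMEM for A2780 and the dCK-deficient AG6000; RPMI for A549, H292 and H460; each with 10% FCS and 20 mM HEPES. Relative growth was calculated against ODzero and untreated controls.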
# [4] = tested on: SNB-75; test: Growth inhibition of SNB75 cells; type: functional; conditions: Homo sapiens
# [5] = tested on: SNB-19; test: Growth inhibition of SNB19 cells; type: functional; conditions: Homo sapiens
# [6] = tested on: NCI-H23; test: Growth inhibition of NCI-H23 cells; type: functional; conditions: Homo sapiens
# [7] = tested on: OVCAR-8; test: Growth inhibition of OVCAR8 cells; type: functional; conditions: Homo sapiens
# [8] = tested on: SW1573; test: Growth inhibition of SW1573 cells by SRB assay in presence of dipyridamole; type: functional, cell-based; conditions: Homo sapiens
# Summary of the method: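 SW1573 cells cultured in DMEM, 10% FCS, 20 mM HEPES, 37 °C, 5% CO2. Plated at 5000 cells/well and given graded drug concentrations with the nucleoside transport inhibitor dipyridamole at 1 µM final, for 72 h. SRB read-out at OD 540 or 492 nm. Growth is expressed relative to time-zero and untreated wells.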
# [9] = tested on: NCI-H226; test: Growth inhibition of NCI-H226 cells; type: functional; conditions: Homo sapiens
# [10] = tested on: NCI-H460; test: Ratio of growth inhibition of H460 cells by drug to 2'-2'-difluorodeoxycytidine; type: functional, Homo sapiens
# [11] = tested on: U-251; test: Growth inhibition of U251 cells; type: functional; conditions: Homo sapiens
# [12] = tested on: NCI-H522; test: Growth inhibition of NCI-H522 cells; type: functional; conditions: Homo sapiens
# [13] = tested on: SF-539; test: Growth inhibition of SF539 cells; type: functional; conditions: Homo sapiens
# [14] = tested on: SK-MEL-5; test: Growth inhibition of SK-MEL-5 cells; type: functional; conditions: Homo sapiens
# [15] = tested on: NCI/ADR-RES; test: Growth inhibition of NCI/ADR-RES cells; type: functional; conditions: Homo sapiens
# [16] = tested on: MOLT-4; test: Growth inhibition of MOLT4 cells; type: functional; conditions: Homo sapiens
# [17] = tested on: A2780; test: Ratio of growth inhibition of A2780 cells by drug to 2'-2'-difluorodeoxycytidine; type: functional, Homo sapiens
# [18] = tested on: NCI-H322M; test: Growth inhibition of NCI-H322M cells; type: functional; conditions: Homo sapiens
# [19] = tested on: OVCAR-5; test: Growth inhibition of OVCAR5 cells; type: functional; conditions: Homo sapiens
# [20] = tested on: NCI-H460; test: Growth inhibition of H460 cells by SRB assay; type: functional, cell-based; conditions: Homo sapiens
# Summary of the method: (§2)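 Cells seeded at 5000/well and exposed to a range of drug concentrations for 72 h at 37 °C, 5% CO2, then read by SRB. A2780 and its dCK-deficient variant AG6000 were grown in DMEM; A549, H292 and H460 in RPMI; both media had 10% FCS and 20 mM HEPES. OD was read at 540 or 492 nm. Relative growth = (ODtreated − ODzero)/(ODcontrol − ODzero) × 100%, with ODzero taken at drug addition.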
# [21] = tested on: KM12; test: Growth inhibition of KM12 cells; type: functional; conditions: Homo sapiens
# [22] = tested on: A549; test: Growth inhibition of A549 cells by SRB assay in presence of dipyridamole; type: functional, cell-based; conditions: Homo sapiens; summary of the method: as §1
# [23] = tested on: CCRF-CEM; test: Ratio of growth inhibition of CEM cells by drug to 2'-2'-difluorodeoxycytidine; type: functional, Homo sapiens
# [24] = tested on: SK-MEL-2; test: Growth inhibition of SK-MEL-2 cells; type: functional; conditions: Homo sapiens
# [25] = tested on: IGROV-1; test: Growth inhibition in IGROV1 cells; type: functional; conditions: Homo sapiens
# [26] = tested on: PC-3; test: Growth inhibition of PC3 cells; type: functional; conditions: Homo sapiens
# [27] = tested on: A549; test: Growth inhibition of A549 cells by SRB assay; type: functional, cell-based; conditions: Homo sapiens; summary of the method: as §2
# [28] = tested on: COLO 205; test: Growth inhibition in COLO 205 cells; type: functional; conditions: Homo sapiens
# [29] = tested on: A2780; test: Growth inhibition of A2780 cells by SRB assay; type: functional, cell-based; conditions: Homo sapiens; summary of the method: as §2
# [30] = tested on: CCRF-CEM; test: Growth inhibition of CEM cells by MTT assay in presence of dipyridamole; conditions: Homo sapiens
# [31] = tested on: K562; test: Growth inhibition of K562 cells; type: functional; conditions: Homo sapiens
# [32] = tested on: MDA-MB-435; test: Growth inhibition of MDA-MB-435 cells; type: functional; conditions: Homo sapiens
# [33] = tested on: ACHN; test: Growth inhibition in ACHN cells; type: functional; conditions: Homo sapiens
# [34] = tested on: M14; test: Growth inhibition of M14 cells; type: functional; conditions: Homo sapiens
# [35] = tested on: MDA-MB-231; test: Growth inhibition of MDA-MB-231 cells; type: functional; conditions: Homo sapiens
# [36] = tested on: CCRF-CEM; test: Ratio of growth inhibition of dCK deficient CEM cells by drug to 2'-2'-difluorodeoxycytidine; type: functional, Homo sapiens
# [37] = tested on: SW-620; test: Growth inhibition of SW620 cells; type: functional; conditions: Homo sapiens
compound,measurement,setting,value
CN(CCCCCl)P(=O)(OCc1ccc([N+](=O)[O-])o1)OC[C@H]1O[C@@H](n2ccc(N)nc2=O)C(F)(F)[C@@H]1O (some centres not stated),GI50,[1],17 µM
same,GI50,[2],1.1 µM
same,pIC50,[3],6.40
same,GI50,[4],13 µM
same,GI50,[5],0.26 µM
same,GI50,[6],0.074 µM
same,GI50,[7],0.11 µM
same,pIC50,[8],< 6.30
same,GI50,[9],16 µM
same,Ratio IC50,[10],7.7
same,GI50,[11],0.78 µM
same,GI50,[12],15 µM
same,GI50,[13],0.042 µM
same,GI50,[14],3.2 µM
same,GI50,[15],0.23 µM
same,GI50,[16],0.77 µM
same,Ratio IC50,[17],5.3
same,GI50,[18],3.5 µM
same,GI50,[19],1.9 µM
same,pIC50,[20],7.11
same,GI50,[21],15 µM
same,pIC50,[22],< 6.30
same,Ratio IC50,[23],15
same,GI50,[24],80 µM
same,GI50,[25],14 µM
same,GI50,[26],1.8 µM
same,pIC50,[27],7.10
same,GI50,[28],7.5 µM
same,pIC50,[29],8.10
same,pIC50,[30],5.40
same,GI50,[31],13 µM
same,GI50,[32],0.47 µM
same,GI50,[33],0.038 µM
same,GI50,[34],0.054 µM
same,GI50,[35],25 µM
same,Ratio IC50,[36],0.26
same,GI50,[37],38 µM
